Bioassay records deposited in PubChem by The Scripps Research Institute Molecular Screening Center.
CHRM5 antagonist – human M5 muscarinic receptor antagonists, primary screen, CHO cells, Fluo-8 calcium fluorescence; Muscarinic acetylcholine receptor M5 (Homo sapiens), P08912; CHO-hM5 cells, ACh EC80; inhibition, % at 3 µM; 360,000 tested, 0.59% active; AID 624040, 2012;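 active means inhibition above a per-plate cutoff, the mean of that plate's test compounds plus 3 SD, cut at about 27% in these data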;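 further: 0% = acetylcholine EC80 with DMSO and 100% = DMSO without agonist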
Target sequence (P08912 whole entry, looked up): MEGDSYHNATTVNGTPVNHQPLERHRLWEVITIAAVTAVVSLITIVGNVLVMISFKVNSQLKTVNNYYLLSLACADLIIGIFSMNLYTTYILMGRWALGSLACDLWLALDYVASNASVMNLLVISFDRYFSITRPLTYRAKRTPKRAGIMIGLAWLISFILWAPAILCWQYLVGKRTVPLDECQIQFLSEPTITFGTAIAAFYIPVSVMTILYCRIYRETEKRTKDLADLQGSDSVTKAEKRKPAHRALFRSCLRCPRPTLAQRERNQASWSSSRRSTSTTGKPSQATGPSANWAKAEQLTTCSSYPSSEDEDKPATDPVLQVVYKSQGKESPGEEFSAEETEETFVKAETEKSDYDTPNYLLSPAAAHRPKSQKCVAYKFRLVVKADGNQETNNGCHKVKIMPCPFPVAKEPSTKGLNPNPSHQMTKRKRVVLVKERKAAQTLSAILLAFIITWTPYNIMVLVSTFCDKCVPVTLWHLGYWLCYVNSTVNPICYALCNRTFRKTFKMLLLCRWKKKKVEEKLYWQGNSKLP
M4 ag – human M4 muscarinic receptor agonists, primary screen, CHO-K1 cells, Fluo-8 calcium fluorescence; Muscarinic acetylcholine receptor M4 (Homo sapiens), P08173; CHO-K1 hM4/Gqi5; vehicle 0%, full acetylcholine response 100%; activation, % at 3 µM; 360,000 tested, 0.14% active; AID 624127, 2012;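 active means activation above the run mean over all test wells plus 3 SD, cut at about 32% in these data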;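 further: peak over basal fluorescence ratio per well then scaled between controls; 0% = DMSO wells and 100% = acetylcholine at EC100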
CHRM5 PAM – human M5 muscarinic receptor positive allosteric modulators, primary screen, CHO-K1 cells, Fluo-8 calcium fluorescence | activation, % at 3 µM | 360,000 tested, 0.3% active | AID 624038, 2012 | CHO-K1 hM5, ACh EC20 PAM; 0% = ACh EC20, 100% = ACh EC100 | Muscarinic acetylcholine receptor M5 (Homo sapiens), P08912;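 active means activation above the run cutoff, the mean activation of all test compounds plus 3 SD, cut at about 18% in these data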
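system = human M5 receptor in CHO-K1 cells | reagent = EC20 acetylcholine as agonist stimulus | compound dosing = single-point, 3 µM nominal | incubation = Fluo-8 loading 80 min at 37 °C plus 30 min room temperature | detection = Fluo-8 calcium dye fluorescence, kinetic read | benchmarks = low control EC20 acetylcholine (0%), high control EC100 acetylcholine (100%)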
CHRM4 PAM – human M4 muscarinic receptor positive allosteric modulators, primary screen, CHO-K1 cells, Fluo-8 calcium fluorescence; Muscarinic acetylcholine receptor M4 (Homo sapiens), P08173; CHO-K1 hM4/Gqi5, ACh EC20; 0% = ACh EC20, 100% = maximal ACh; activation, % at 3 µM; 360,000 tested, 0.4% active;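 active means activation above its plate's cutoff, the mean activation of sample wells plus 3 SD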
CHRM5 agonist – human M5 muscarinic receptor agonists, primary screen, CHO-K1 cells, Fluo-8 calcium fluorescence; Muscarinic acetylcholine receptor M5 (Homo sapiens), P08912; CHO-K1 hM5 cells; 0% DMSO wells, 100% maximal acetylcholine response; activation, % at 3 µM; 360,000 tested, 0.19% active; AID 624037, 2012;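 active means activation above the run's mean over test compounds plus 3 SD, cut at about 23% in these data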;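 further: signal is peak over basal fluorescence ratio across the kinetic read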
CHRM4 antagonist – human M4 muscarinic receptor antagonists, primary screen, CHO cells, Fluo-8 calcium fluorescence | Muscarinic acetylcholine receptor M4 (Homo sapiens), P08173 | CHO-hM4 cells, ACh EC80 | inhibition, % at 3 µM | 360,000 tested, 0.73% active | AID 624125, 2012;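 active means inhibition above its plate's cutoff, the mean inhibition of sample wells plus 3 SD, cut at about 27% in these data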;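 further: 0% = acetylcholine EC80 with DMSO and 100% = DMSO without agonist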
Active calls of the source: *. Only some compounds are listed: those with a hit (about 1.9% of all), similar ones and a draw of the others.

SMILES	CHRM5 antagonist	M4 ag	CHRM5 PAM	CHRM4 PAM	CHRM5 agonist	CHRM4 antagonist
CCCCNc1c(-c2ccc(OC)c(SC(C)CC)c2)nc2ccc(Cl)cn12 (stereo not drawn)	9	5	-8	-4	-5	5
Cc1ccc2nc(-c3ccccc3)nn2c1	7	0	8	-2	2	0
COc1ccc(C(=O)OC2CCN(C)CC2)cc1	-11	1	4	31*	-7	-15
CCc1csc(CNC(=O)C2CCC(=O)N(Cc3cccc(F)c3)C2)n1 (stereo not drawn)	-33	1	16	1	-3	-7
Cc1ccc(NC(=O)C2CCN(S(=O)(=O)c3cc([N+](=O)[O-])ccc3Cl)CC2)nc1	18	16	-21	-9	1	21
CC(C)Cn1c(N)c(C(=O)COC(=O)Cc2cccs2)c(=O)n(C)c1=O	32*	14	-10	-6	6	19
O=C1c2cccc3c([N+](=O)[O-])ccc(c23)C(=O)N1c1ccccn1	28*	1	-4	-6	-7	15
O=C(N/N=C/c1ccc(O)cc1)c1ccc(COc2cc(Cl)ccc2Cl)o1	12	25	-6	-9	35*	20
CC(C)Oc1ccc(/C(O)=C2/C(=O)C(=O)N(Cc3cccnc3)C2c2ccco2)cc1 (stereo not drawn)	-2	1	13	19*	3	5
CCC1CCCCN1C/C=C/c1ccccc1[N+](=O)[O-] (stereo not drawn)	55*	1	-21	-32	-11	54*
NC(=O)N/N=C/c1ccc([N+](=O)[O-])o1	1	1	-3	-2	1	0
COc1ccc(C2c3c(ncn(CCCO)c3=N)Oc3ccc4ccccc4c32)cc1OC (stereo not drawn)	-4	1	7	11*	-2	1
COc1ccccc1C(CNC(=O)C(CCSC)NS(=O)(=O)c1ccccc1F)N1CCCC1 (stereo not drawn)	-1	4	-3	12	-2	-8
COc1cccc(/C=C/C(=O)OCC(=O)Nc2ccc3c(c2)OCCO3)c1	7	1	-5	11	1	-9
CCOC(=O)c1cn(Cc2ccccc2)c2cc(C)nn2c1=O	7	0	0	-2	1	-11
Cc1ccc(C(=O)c2ccc([N+](=O)[O-])cc2)cc1	-3	-2	2	2	-6	-6
O=C(CN1CCN(C(=O)CNC(=O)c2ccc3c(c2)OCO3)CC1)Nc1ccccc1Cl	-6	3	2	-1	3	3
O=C1C=CC(=O)N1c1cccc(-c2ccccc2)c1	2	16	-16	-49	-2	42*
COc1ccccc1N1CCN(c2nc(-c3ccccc3)cc(C(F)(F)F)n2)CC1	-20	1	27*	10	-1	-4
CCOC(=O)c1cc2c(c(CCO)n1)[C@H](CCO)N(S(=O)C(C)(C)C)C2 (stereo partly drawn)	3	0	2	2	0	0
CCOC(=O)CSc1nnc(-c2c[nH]c3ccccc23)o1	4	-2	-3	-17	1	100*
Cc1ccc(-c2csc(NC(=O)c3ccco3)n2)cc1C	8	1	6	1	26*	6
CCN(CC(=O)Nc1ccc2c(c1)OCCO2)C(=O)/C=C/c1ccc(OC)cc1OC	17	5	-8	0	-3	-3
COc1ccc(N(C)S(=O)(=O)c2cccc(C(=O)OCC(=O)c3c(N)n(C)c(=O)n(C)c3=O)c2)cc1	19	31	-40	-16	5	38*
COc1ccc(S(=O)(=O)N2CCOC23CCN(S(=O)(=O)c2ccc(F)cc2)CC3)cc1	2	0	-1	-6	2	29*
SMILES	CHRM5 antagonist	M4 ag	CHRM5 PAM	CHRM4 PAM	CHRM5 agonist	CHRM4 antagonist
CC(O)CNc1nc2sc3c(c2c(=O)n1CCc1ccccc1)CCCCC3 (stereo not drawn)	-4	7	-4	-3	0	-4
CSc1nc(N)nc2c1ncn2C1OC(CO)C(O)C1O (stereo not drawn)	33*	0	-6	3	-2	5
Cc1csc(NC(=O)C(CC(C)C)NS(=O)(=O)c2ccc3c(c2)oc(=O)n3C)n1 (stereo not drawn)	2	0	-7	-12	5	34*
O=S(=O)(O)c1cc(O)ccc1O	-10	2	-13	0	36*	-8
O=C(O)c1ccc(NC2=C/C(=N/S(=O)(=O)c3cccs3)c3ccccc3C2=O)cc1	4	4	2	3	1	-1
Fc1ccc(-n2nnnc2-c2cnc(-c3cccs3)nc2C(F)(F)F)cc1	47*	14	-23	-20	2	48*
COc1ccc(CCNC(=O)c2ccc3c(c2)N(Cc2ccc(C)cc2)CCS3)cc1OC	39*	5	-16	-9	-9	6
COc1ccccc1NC(=O)CSc1nnc(COc2ccc(Cl)cc2)o1	6	3	3	-4	1	-5
CC1CCCCN1S(=O)(=O)c1ccc([N+](=O)[O-])cc1 (stereo not drawn)	11	0	-10	-14	-24	29*
O=c1[nH]ncc(NCc2ccc(Cl)cc2)c1Cl	-8	4	-8	4	-1	-9
COC(=O)[C@@H]1C[C@@]2(O)[C@H](O)[C@H](O)[C@H](O)C[C@H]2N1Cc1cc(F)ccc1F	-6	2	0	28*	5	-2
CS(=O)(=O)c1ccccc1C(=O)Nc1ccc(-c2nc3ccccc3[nH]2)cc1	-7	3	-1	-1	-4	2
O=C(NCCNC(=O)c1ccccc1)c1ccccc1	3	1	-7	12	0	-7
C=CCCC1(C)C(=O)N(c2ccccc2)c2ccccc21 (stereo not drawn)	21	-1	25*	-4	-2	-4
O=C(NCc1ccccc1)c1ccc(C2SCC(=O)N2Cc2ccccc2)cc1 (stereo not drawn)	1	7	-23	-19	-5	34*
CC(=O)CSc1ncnc2sc3c(c12)CCC(C)C3 (stereo not drawn)	-8	-1	11	23*	-8	-14
